# According to ChEMBL document CHEMBL4706496, “Discovery of novel aminopiperidinyl amide CXCR4 modulators through virtual screening and rational drug design” (Eur J Med Chem, 2020):
# The source made the active and inactive calls.
# Tests used:
# [1] = target: C-X-C chemokine receptor type 4 (Homo sapiens) (UniProt P61073); assay: Binding affinity to human CXCR4 in human MDA-MB-231 cells assessed as inhibition of CXCR4-targeted conjugate formation preincubated with compound followed by biotinylated-TN14003 addition and measured after 45 mins by competition based microscopic analysis; format: cell-based
# Sequence of C-X-C chemokine receptor type 4 (Homo sapiens) (P61073 whole entry): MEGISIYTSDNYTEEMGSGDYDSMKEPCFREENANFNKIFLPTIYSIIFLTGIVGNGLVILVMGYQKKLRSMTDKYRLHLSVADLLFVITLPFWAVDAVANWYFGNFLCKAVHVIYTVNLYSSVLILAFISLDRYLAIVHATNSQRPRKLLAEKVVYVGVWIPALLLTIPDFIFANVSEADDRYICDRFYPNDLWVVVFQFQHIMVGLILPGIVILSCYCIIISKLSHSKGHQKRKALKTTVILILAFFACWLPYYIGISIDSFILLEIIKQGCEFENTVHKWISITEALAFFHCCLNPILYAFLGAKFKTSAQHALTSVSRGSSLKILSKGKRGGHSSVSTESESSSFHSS
# Procedure, shortened: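 MDA-MB-231 cells in chamber slides preincubated with compound at 1, 10, 100 and 1000 nM. Then fixed in 4% formaldehyde, incubated with 50 nM biotinylated TN14003, and stained with streptavidin–rhodamine. Fluorescence imaged by microscopy and quantified. EC defined as the concentration blocking >50% of probe signal; IC50 obtained by curve fitting.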
# MDA-MB-231 = assay: Antiinvasive activity against human MDA-MB-231 cells assessed as inhibition of cell migration at 100 nM incubated for 22 hrs by H and E staining based matrigel invasion assay; format: functional
# Procedure, shortened: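 MDA-MB-231 cells (DMEM, 10% FBS, penicillin/streptomycin) seeded on Matrigel in upper chamber with compound at 100 nM; 200 ng/mL CXCL12 in lower chamber as chemoattractant. Invaded cells at the Matrigel bottom fixed in methanol, H&E stained and counted to give percentage invasion.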
# Mus musculus [2] = assay: Antiinflammatory activity in JAZ 007850 J:NU mouse assessed as decrease in carrageenan-induced paw edema treated at 10 mg/kg, ip qd starting 30 min after carrageenan challenge measured after 74 hrs
# [3] = Stability in athymic nude-Foxn1 mouse serum measured upto 120 mins by HPLC method; format: ADME, cell-free; settings: 2 h
# Procedure, shortened: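 Blood from female athymic nude mice (7 weeks) taken from orbital venous sinus and spun at 13,000 rpm, 6 min, 4 °C. Supernatant mixed 4:1 with 10 mM aqueous compound solution (stock) and held at 36.6 °C. Samples at 0, 5, 15, 30, 60, 120 min passed through 10 kDa filter. Filtrate run on C18 HPLC, acetonitrile/water (0.1% TEA) 3:7, detection at 310 nm. Half-life from one-phase decay fit.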
# Mus musculus [4] = assay: Antiinflammatory activity in carrageenan-induced JAZ 007850 J:NU mouse model assessed as reduction in infiltration of CXCR-4 expressing cells at 10 mg/kg, ip qd measured after 74 hrs by immunohistochemistry assay; format: functional, organism-based
# Procedure, shortened: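 Carrageenan paw edema tissue (male nude mice, 10 mg/kg i.p. daily, harvested 74 h) formalin-fixed, paraffin-embedded, deparaffinized. Antigen retrieval by microwaving in 10 mM sodium citrate pH 6.0. Blocked with hydrogen peroxide, avidin/biotin and horse serum. Anti-CXCR4 antibody at 1:500 overnight at 4 °C, then biotinylated secondary and avidin-biotin complex. Developed with diaminobenzidine, hematoxylin counterstain; H&E sections also examined.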
SMILES,EC [1],t1/2 [3],inhibition at 0.1 µM (MDA-MB-231),inhibition (Mus musculus [2]),inhibition (Mus musculus [4]),inhibition (MDA-MB-231)
O=C(CN1CCC(n2nnc(-c3cccs3)n2)CC1)Nc1ccc(Cn2cncn2)cc1,100 nM,,40.9%,,,
O=C(Nc1ccc2c(c1)OCO2)C1CCN(C(=O)NC2CCN(Cc3ccccc3)CC2)CC1,10 nM,,9.3%,,,
NC(=O)C1CCN(Cc2ccc(NC(=O)CCc3c[nH]c4ccccc34)cc2)CC1,1000 nM,,,,,inactive
N[C@@H](C(=O)NC1CCN(C(=O)CCn2ccc3ccncc32)CC1)c1ccccc1,100 nM,,68.6%,,,

# Now from value to compound, other results behind:
EC [1],t1/2 [3],SMILES,inhibition at 0.1 µM (MDA-MB-231),inhibition (Mus musculus [2]),inhibition (Mus musculus [4]),inhibition (MDA-MB-231)
1 nM,1.28 h,N=C(N)NCCC[C@H](N)C(=O)NC1CCN(C(=O)CCn2ccc3ccncc32)CC1,78.5%,Active,Active,
100 nM,,C[C@@H](NC(=O)[C@@H](N)c1ccccc1)C(=O)N1CCN(C(=O)CCn2ccc3ccncc32)CC1,15.7%,,,
1000 nM,,O=C(NCCc1c[nH]c2ccccc12)C1CCN(C(=O)Cc2nnc(O)c3ccccc23)CC1,,,,inactive
> 1000 nM,,C[C@H](C(=O)N[C@@H]1CCN(Cc2ccccc2)C1)N1CCC(C(=O)Nc2cc(O)ccc2Cl)CC1,,,,inactive
